Assay results taken from ChEMBL document CHEMBL5678798 (Clin Cancer Res, 2009).
Calls of active or inactive are those of the source. The calls are words filed in the database; no cut-off is given here.

Key:
Rattus norvegicus = organism: Rattus norvegicus; assay: Inhibition of recombinant rat AMPK at 0.3 uM by filter binding assay relative to control
[1] = biological target: Serine/threonine-protein kinase SIK2 (Homo sapiens, UniProt Q9H0K1); assay: Inhibition of SIK2 (unknown origin)
[2] = biological target: Glycogen synthase kinase-3 beta (Homo sapiens, UniProt P49841); assay: Inhibition of GSK3beta (unknown origin)
Glycogen synthase kinase-3 beta, sequence (P49841 whole entry): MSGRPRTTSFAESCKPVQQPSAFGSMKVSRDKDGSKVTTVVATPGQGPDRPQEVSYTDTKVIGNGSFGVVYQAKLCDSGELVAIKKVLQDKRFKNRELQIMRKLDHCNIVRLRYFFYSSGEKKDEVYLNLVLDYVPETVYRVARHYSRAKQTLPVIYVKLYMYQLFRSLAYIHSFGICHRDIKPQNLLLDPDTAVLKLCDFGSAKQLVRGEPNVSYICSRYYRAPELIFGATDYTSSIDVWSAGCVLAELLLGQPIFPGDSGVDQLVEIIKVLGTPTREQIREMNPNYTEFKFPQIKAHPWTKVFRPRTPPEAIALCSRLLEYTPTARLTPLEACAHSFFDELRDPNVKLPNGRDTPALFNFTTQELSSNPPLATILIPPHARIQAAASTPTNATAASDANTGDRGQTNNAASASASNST

MX1 = assay: Antiproliferative activity against human MX1 cells assessed as reduction in cell viability after 72 hrs by CellTiter-Glo assay; format: functional, cell-based; details: MX1, 72 h
Method in brief: (§1)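 Cells seeded in 96-well plates, left overnight at 37°C, then exposed to a range of test concentrations for 72 h. Viability read by CellTiter-Glo luminescence; IC50 from four-parameter curve fit. Lines kept at 37°C, 5% CO2, in recommended growth medium.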

LNCaP = assay: Antiproliferative activity against human LNCaP cells assessed as reduction in cell viability after 72 hrs by CellTiter-Glo assay; format: functional, cell-based; method in brief: as §1
[3] = biological target: Testis-specific serine/threonine-protein kinase 1 (Homo sapiens) (UniProt Q9BXA7); assay: Inhibition of 6His-tagged recombinant human full length TSSK1 expressed in baculovirus infected Sf21 cells at 3 uM by filter binding assay relative to control
Testis-specific serine/threonine-protein kinase 1 (Homo sapiens), sequence (Q9BXA7 whole entry): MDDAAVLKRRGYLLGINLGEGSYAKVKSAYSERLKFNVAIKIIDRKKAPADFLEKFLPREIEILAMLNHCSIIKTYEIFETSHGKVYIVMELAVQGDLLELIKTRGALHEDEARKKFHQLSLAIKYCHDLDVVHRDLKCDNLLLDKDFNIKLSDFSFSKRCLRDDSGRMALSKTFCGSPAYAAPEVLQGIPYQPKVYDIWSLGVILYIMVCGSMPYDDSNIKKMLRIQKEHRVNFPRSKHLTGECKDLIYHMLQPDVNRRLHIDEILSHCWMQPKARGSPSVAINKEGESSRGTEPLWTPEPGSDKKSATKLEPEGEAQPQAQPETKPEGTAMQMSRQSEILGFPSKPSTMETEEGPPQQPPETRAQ
Method in brief: (§2)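 KinaseProfiler panel of 233 kinases: radiometric filter-binding activity assays with compound at 0.3 or 3 µmol/L. Read-out is percent inhibition.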

[4] = Antiproliferative activity against human SK-ES cells assessed as reduction in cell viability after 72 hrs by CellTiter-Glo assay; format: functional, cell-based; method in brief: as §1
[5] = biological target: Ephrin type-A receptor 4 (Homo sapiens) (UniProt P54764); assay: Inhibition of N-terminal His6-tagged recombinant human EphA4 (601 to 892 residues) expressed in baculovirus infected Sf21 cells at 3 uM by filter binding assay relative to control
[6] = biological target: Macrophage colony-stimulating factor 1 receptor (Homo sapiens) (UniProt P07333); assay: Inhibition of N-terminal His6-tagged recombinant human Fms (538 to end residues) expressed in baculovirus infected Sf21 cells at 0.3 uM by filter binding assay relative to control
[7] = biological target: Insulin-like growth factor 1 receptor (Homo sapiens, UniProt P08069); assay: Inhibition of N-terminal 6His-tagged recombinant human IGF-1R (959 to end residues) expressed in baculovirus infected Sf21 cells by filter binding assay
Insulin-like growth factor 1 receptor, sequence (P08069 31-736 limits assumed): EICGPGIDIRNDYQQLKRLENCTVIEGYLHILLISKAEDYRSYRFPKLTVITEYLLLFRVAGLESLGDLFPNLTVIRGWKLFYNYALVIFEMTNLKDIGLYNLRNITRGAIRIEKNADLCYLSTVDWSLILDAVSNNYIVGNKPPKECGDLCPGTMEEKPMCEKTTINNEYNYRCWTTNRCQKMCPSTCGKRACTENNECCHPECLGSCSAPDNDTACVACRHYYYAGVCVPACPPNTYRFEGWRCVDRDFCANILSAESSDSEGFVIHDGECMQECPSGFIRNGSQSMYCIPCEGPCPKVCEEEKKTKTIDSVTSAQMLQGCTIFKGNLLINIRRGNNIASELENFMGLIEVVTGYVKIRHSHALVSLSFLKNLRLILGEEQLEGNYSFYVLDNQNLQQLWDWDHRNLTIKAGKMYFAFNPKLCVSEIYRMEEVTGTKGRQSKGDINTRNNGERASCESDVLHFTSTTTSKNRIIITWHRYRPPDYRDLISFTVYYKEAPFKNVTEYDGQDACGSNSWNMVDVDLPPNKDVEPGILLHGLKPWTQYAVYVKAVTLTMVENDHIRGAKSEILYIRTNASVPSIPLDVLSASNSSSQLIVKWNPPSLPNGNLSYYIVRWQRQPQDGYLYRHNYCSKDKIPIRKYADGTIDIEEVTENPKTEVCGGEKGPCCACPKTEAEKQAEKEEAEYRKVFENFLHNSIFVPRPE
Insulin-like growth factor 1 receptor, sequence (P08069 741-1367 limits assumed): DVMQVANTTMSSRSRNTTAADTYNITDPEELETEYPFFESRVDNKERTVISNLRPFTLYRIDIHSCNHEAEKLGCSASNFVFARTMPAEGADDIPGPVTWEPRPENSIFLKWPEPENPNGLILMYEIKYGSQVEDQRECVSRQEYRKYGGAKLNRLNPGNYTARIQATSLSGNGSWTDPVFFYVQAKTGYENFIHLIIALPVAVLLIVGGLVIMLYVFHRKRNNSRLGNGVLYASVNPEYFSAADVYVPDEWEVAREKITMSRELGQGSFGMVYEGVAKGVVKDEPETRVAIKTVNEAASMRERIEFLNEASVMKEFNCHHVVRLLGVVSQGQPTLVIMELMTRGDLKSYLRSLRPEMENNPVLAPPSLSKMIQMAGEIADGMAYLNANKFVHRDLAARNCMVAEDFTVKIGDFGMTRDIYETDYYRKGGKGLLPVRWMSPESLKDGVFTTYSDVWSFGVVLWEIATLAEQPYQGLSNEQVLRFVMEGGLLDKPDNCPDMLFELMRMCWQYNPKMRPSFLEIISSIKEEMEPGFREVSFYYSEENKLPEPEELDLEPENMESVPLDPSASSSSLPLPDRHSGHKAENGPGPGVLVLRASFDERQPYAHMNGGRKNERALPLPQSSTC

[8] = In vivo inhibition of IGF1R in mouse NIH-3T3/LISN cells implanted in IGF1-stimulated nu/nu CD-1 mouse assessed as reduction in IGF1R phosphorylation at 30 mg/kg, po pretreated for 4 to 8 hrs followed by IGF1 stimulation and measured after 10 min by […] relative to control; format: functional; details: time 240-490 min
Method in brief: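 Time course: tumor-bearing female nu/nu CD-1 mice, three per group, given a single oral 30 mg/kg dose or vehicle. IGF-I given 10 min before blood and tumor collection at each time point. Tumor phospho-IGF-IR/total IGF-IR measured by capture-plate europium phosphotyrosine assay and expressed as % of ligand-stimulated control.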

COLO 205 = assay: Induction of cell cycle arrest in human COLO 205 cells assessed as decrease in cells accumulation at G2/M phase at 0.03 to 10 uM incubated for 24 to 48 hrs by propidium iodide staining based flow cytometric analysis; format: functional; details: dose 0.03-10 µM, time lower 24.0 hrs, time upper […]
Method in brief: (§3)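 COLO 205, MCF-7 or NCI-H929 cells seeded in 96-well plates overnight at 37°C, then exposed to DMSO or increasing compound concentrations for 24 or 48 h. Fixed and stained with propidium iodide (Vindelov method), then analysed by flow cytometry for sub-G1, G1, S and G2-M fractions. Experiment repeated twice.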

[9] = biological target: Serine/threonine-protein kinase BRSK1 (Homo sapiens) (UniProt Q8TDC3); assay: Inhibition of N-terminal 6His-tagged recombinant human BrSK1 (2 to end residues) expressed in baculovirus infected Sf21 cells at 3 uM by filter binding assay relative to control
Serine/threonine-protein kinase BRSK1 (Homo sapiens), sequence (Q8TDC3 whole entry): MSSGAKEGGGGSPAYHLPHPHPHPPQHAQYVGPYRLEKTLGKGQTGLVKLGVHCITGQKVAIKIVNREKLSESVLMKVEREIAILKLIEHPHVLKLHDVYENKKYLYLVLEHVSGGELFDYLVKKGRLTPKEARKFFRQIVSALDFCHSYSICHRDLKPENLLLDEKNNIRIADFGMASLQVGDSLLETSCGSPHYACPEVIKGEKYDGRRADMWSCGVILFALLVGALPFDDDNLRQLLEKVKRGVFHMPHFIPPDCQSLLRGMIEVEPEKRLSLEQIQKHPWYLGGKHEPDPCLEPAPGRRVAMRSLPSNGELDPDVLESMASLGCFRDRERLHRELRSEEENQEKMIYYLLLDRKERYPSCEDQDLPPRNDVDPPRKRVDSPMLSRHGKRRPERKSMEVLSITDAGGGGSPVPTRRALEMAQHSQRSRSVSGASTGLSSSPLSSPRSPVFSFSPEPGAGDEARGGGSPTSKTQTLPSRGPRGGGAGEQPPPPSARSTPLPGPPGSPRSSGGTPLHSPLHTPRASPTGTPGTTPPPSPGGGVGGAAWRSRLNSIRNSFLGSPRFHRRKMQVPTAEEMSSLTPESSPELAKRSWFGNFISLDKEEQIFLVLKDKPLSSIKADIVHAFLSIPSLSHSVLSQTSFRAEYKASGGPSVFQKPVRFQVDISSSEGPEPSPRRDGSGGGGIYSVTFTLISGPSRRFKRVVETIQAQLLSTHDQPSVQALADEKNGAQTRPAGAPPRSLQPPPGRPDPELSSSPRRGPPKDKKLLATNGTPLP
Method in brief: (§4)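 Outsourced single-concentration screen in a commercial panel of 233 protein kinases, run as radiometric filter-binding activity assays. Test agent was tested at 0.3 or 3 µmol/L, as given in each line, from a 10 mmol/L DMSO stock. Activity is expressed as percent inhibition relative to control.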

NCI-H929 = assay: Induction of cell cycle arrest in human NCI-H929 cells assessed as cells accumulation at G2 phase at 1 umol/L incubated for 48 hrs by propidium iodide staining based flow cytometric analysis (reference value: 33%); format: functional; details: dose 1 µmol/L, at 1 µM; method in brief: as §3
[10] = biological target: Inhibitor of nuclear factor kappa-B kinase subunit alpha (Homo sapiens, UniProt O15111); assay: Inhibition of IKK1 (unknown origin)
[11] = biological target: Protein kinase C iota type (Homo sapiens) (UniProt P41743); assay: Inhibition of N-terminal His6-tagged recombinant full-length human PKCiota expressed in Sf21 cells at 0.3 uM by filter binding assay relative to control; method in brief: as §4
MCF7 = assay: Induction of cell cycle arrest in human MCF7 cells assessed as effect on sub-2N-DNA content at 0.03 to 10 uM incubated for 24 to 48 hrs by propidium iodide staining based flow cytometric analysis; format: functional; details: dose 0.03-10 µM, time lower 24.0 hrs, time upper […]; method in brief: as §3
[12] = Inhibition of recombinant mouse N-terminal 6His-tagged full length P110alpha/full length mouse […] expressed in baculovirus infected Sf21 cells at 0.3 uM by filter binding assay relative to control; details: condition cancer
[13] = Inhibition of C-terminal His6-tagged human full length CDK2/N-terminal GST-tagged human full length cyclinA expressed in baculovirus infected Sf21 cells at 3 uM by filter binding assay relative to control; details: condition cancer; method in brief: as §2
[14] = Toxicity in nu/nu CD-1 mouse xenografted with human COLO 205 cells assessed as reduction in body weight at 30 mg/kg, po for 21 days relative to control; parameters: scale not given: the % may be the effect or the level left; details: in vivo, 504 h
[15] = biological target: Insulin receptor (Mus musculus) (UniProt P15208); details: CD-1, dose 30.0 mg/kg, route po, time 21.0 day
Insulin receptor (Mus musculus), sequence (P15208 28-748 limits assumed): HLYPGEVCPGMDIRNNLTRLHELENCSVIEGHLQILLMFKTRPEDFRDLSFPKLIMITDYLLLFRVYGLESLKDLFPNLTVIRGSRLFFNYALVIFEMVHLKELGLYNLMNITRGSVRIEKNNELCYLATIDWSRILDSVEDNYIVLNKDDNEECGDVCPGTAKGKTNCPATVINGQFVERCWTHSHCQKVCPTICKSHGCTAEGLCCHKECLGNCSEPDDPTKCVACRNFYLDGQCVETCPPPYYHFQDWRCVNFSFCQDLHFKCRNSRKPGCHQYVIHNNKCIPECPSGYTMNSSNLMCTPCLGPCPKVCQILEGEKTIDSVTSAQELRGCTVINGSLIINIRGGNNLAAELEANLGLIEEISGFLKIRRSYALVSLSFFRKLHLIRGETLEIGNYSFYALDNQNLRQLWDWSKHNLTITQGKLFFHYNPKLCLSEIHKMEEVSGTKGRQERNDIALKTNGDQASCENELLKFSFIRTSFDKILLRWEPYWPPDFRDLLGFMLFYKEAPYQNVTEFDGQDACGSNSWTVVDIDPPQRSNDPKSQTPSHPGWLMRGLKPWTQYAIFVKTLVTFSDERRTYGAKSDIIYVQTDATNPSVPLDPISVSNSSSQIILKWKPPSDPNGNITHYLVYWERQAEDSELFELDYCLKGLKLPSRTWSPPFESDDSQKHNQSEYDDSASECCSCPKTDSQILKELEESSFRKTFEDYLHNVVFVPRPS
Insulin receptor (Mus musculus), sequence (P15208 753-1372 limits assumed): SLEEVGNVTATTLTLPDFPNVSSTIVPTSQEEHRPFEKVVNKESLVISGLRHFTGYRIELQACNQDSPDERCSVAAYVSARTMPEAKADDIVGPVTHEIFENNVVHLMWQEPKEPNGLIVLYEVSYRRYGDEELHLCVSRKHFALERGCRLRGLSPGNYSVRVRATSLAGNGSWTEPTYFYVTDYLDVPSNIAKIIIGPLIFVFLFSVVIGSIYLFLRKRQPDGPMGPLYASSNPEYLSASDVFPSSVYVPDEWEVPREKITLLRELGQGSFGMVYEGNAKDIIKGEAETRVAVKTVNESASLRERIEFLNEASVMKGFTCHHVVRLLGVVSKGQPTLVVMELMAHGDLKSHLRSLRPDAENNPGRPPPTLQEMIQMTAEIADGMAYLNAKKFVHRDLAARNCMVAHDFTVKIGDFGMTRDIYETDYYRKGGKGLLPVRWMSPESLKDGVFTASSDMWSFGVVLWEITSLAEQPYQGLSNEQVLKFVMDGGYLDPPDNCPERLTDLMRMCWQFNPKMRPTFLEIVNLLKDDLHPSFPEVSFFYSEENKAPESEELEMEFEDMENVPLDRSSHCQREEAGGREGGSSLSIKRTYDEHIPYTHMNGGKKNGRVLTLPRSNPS

[16] = biological target: Serine/threonine-protein kinase PAK 4 (Homo sapiens) (UniProt O96013); assay: Inhibition of N-terminal His6/C-terminal GST-tagged recombinant human PAK4 (295 to end residues) expressed in baculovirus infected Sf21 cells at 3 uM by filter binding assay relative to control
[17] = Inhibition of N-terminal His6-tagged recombinant full-length human CDK5/N-terminal GST-tagged recombinant full-length human p35 expressed in baculovirus infected Sf21 cells at 0.3 uM by filter binding assay relative to control; details: condition cancer; method in brief: as §4
[18] = biological target: 3-phosphoinositide-dependent protein kinase 1 (PDPK1) (Homo sapiens) (UniProt O15530); assay: Inhibition of N-terminal His6-tagged recombinant human PDK1 (52 to end residues) expressed in baculovirus infected Sf21 cells at 0.3 uM by filter binding assay relative to control
3-phosphoinositide-dependent protein kinase 1 (PDPK1) (Homo sapiens), sequence (O15530 whole entry, looked up): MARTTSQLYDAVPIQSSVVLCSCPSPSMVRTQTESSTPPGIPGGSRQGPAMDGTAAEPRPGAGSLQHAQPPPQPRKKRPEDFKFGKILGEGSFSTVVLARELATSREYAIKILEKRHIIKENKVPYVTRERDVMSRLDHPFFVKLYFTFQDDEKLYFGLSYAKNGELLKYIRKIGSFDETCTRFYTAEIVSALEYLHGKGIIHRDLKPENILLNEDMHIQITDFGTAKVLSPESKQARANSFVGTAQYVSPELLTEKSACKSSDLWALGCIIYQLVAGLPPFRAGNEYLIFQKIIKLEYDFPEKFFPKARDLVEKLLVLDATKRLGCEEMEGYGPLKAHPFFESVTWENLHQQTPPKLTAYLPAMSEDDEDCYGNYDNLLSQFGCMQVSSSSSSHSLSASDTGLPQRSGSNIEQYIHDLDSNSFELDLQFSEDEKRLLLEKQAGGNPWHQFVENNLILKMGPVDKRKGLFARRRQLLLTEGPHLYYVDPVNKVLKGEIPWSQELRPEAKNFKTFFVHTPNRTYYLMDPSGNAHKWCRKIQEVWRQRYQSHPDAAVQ

[19] = biological target: Protein kinase C theta type (Homo sapiens, UniProt Q04759); assay: Inhibition of PKCtheta (unknown origin)
[20] = biological target: Tyrosine-protein kinase ZAP-70 (Homo sapiens, UniProt P43403); assay: Inhibition of ZAP70 (unknown origin)

Which inhibition (Rattus norvegicus) does the source give for `CCc1cc(Nc2nccc(-c3c(-c4ccc(OC)c(C(=O)Nc5c(F)cccc5F)c4)nc4ccccn34)n2)c(OC)cc1N1CCC(N2CCN(S(C)(=O)=O)CC2)CC1` here?
The inhibition was 0%.

What about the IC50 [1] of the same compound?
The IC50 was > 10 µM.

And the IC50 [2]?
The IC50 was > 25 µM.

And the IC50 (MX1)?
Its IC50 is 0.189 µM.

And the IC50 (LNCaP)?
The IC50 was > 20 µM.

And the inhibition [3]?
Its inhibition is 11%.

And the IC50 [4]?
Its IC50 is 0.061 µM.

And the inhibition [5]?
The inhibition was -10%.

What about the inhibition [6] of the same compound?
The inhibition was 10%.

And the IC50 [7]?
Its IC50 is 0.058 µM.

What about the inhibition in vivo at 30 mg/kg [8] of the same compound?
The inhibition in vivo at 30 mg/kg was > 90%.

And the Activity (COLO 205)?
Its Activity is “Active”.

And the inhibition [9]?
Its inhibition is 24%.

What about the Activity (NCI-H929) of the same compound?
Its Activity is 8%.

What about the IC50 [10] of the same compound?
Its IC50 is 13 µM.

What about the inhibition [11] of the same compound?
The inhibition was 0%.

And the Activity (MCF7)?
Its Activity is “inactive”.

And the inhibition at 0.3 µM [12]?
The inhibition at 0.3 µM was 0%.

And the inhibition at 3 µM [13]?
Its inhibition at 3 µM is 8%.

What about the Activity [14] of the same compound?
The Activity was 5%.

And the inhibition [15]?
Its inhibition is “inactive”.

What about the inhibition [16] of the same compound?
The inhibition was 0%.

And the inhibition at 0.3 µM [17]?
Its inhibition at 0.3 µM is -8%.

What about the inhibition [18] of the same compound?
The inhibition was 1%.

What about the IC50 [19] of the same compound?
Its IC50 is > 10 µM.

And the IC50 [20]?
The IC50 was > 20 µM.
